According to ChEMBL document CHEMBL1136006, “New PET imaging agent for the serotonin transporter: [(18)F]ACF (2-[(2-amino-4-chloro-5-fluorophenyl)thio]-N,N-dimethyl-benzenmethanamine)” (J Med Chem, 2002):

Legend:
[1] = system: Rattus norvegicus; experiment: Effect of pretreatment with (+)-McN5652 with a dose of 2 mg/kg (i.v.) on specific binding of [18F]ACF in rat brain cortex; format: ADME, organism-based; parameters: dose 2 mg/kg, route intravenous; details: in vivo, iv
Method in brief: (§1)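 Rats pretreated iv with drug (2 mg/kg) or saline 5 min before iv [18F]ACF (50 μCi). Sacrificed 1 h after tracer. Brain regions were dissected, weighed and counted, and % dose/g was calculated against a diluted initial dose. Drug-treated rats were compared with saline controls by ANOVA/Dunnett's test (p<0.05). Three rats per point, average ± SD.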

[2] = system: Rattus norvegicus; experiment: Effect of pretreatment with (+)-McN5652 with a dose of 2 mg/kg (i.v.) on specific binding of [18F]ACF in rat brain hippocampus; format: ADME, organism-based; parameters: dose 2 mg/kg, route intravenous; details: in vivo, iv; method in brief: as §1
[3] = system: Rattus norvegicus; experiment: Effect of pretreatment with (+)-McN5652 with a dose of 2 mg/kg (i.v.) on specific binding of [18F]ACF in rat brain hypothalamus; format: ADME, organism-based; parameters: dose 2 mg/kg, route intravenous; details: in vivo, iv; method in brief: as §1
[4] = system: Rattus norvegicus; experiment: Effect of pretreatment with methylphenidate with a dose of 2 mg/kg (i.v.) on specific binding of [18F]ACF in rat brain cortex; format: ADME, organism-based; parameters: dose 2 mg/kg, route intravenous; details: in vivo, iv; method in brief: as §1
[5] = system: Rattus norvegicus; experiment: Effect of pretreatment with […] with a dose of 2 mg/kg (i.v.) on specific binding of [18F]ACF in rat brain hippocampus; format: ADME, organism-based; parameters: dose 2 mg/kg, route intravenous; details: in vivo, iv; method in brief: as §1
[6] = system: Rattus norvegicus; experiment: Effect of pretreatment with nisoxatine with a dose of 2 mg/kg (i.v.) on specific binding of [18F]ACF in rat brain remainder; format: ADME, organism-based; parameters: dose 2 mg/kg, route intravenous; details: in vivo, iv; method in brief: as §1
[7] = system: Rattus norvegicus; experiment: Effect of pretreatment with (+)-McN5652 with a dose of 2 mg/kg (i.v.) on specific binding of [18F]ACF in rat brain cerebellum; format: ADME, organism-based; parameters: dose 2 mg/kg, route intravenous; details: in vivo, iv; method in brief: as §1
[8] = organism: Rattus norvegicus; experiment: Regional brain distribution of [18F]-ACF radiolabeled compound in rat remainder (rest of brain) after 60 min; format: ADME, organism-based; details: in vivo, 1 h
Method in brief: (§2)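 Rats (three per group) under ether anesthesia got 30 μCi tracer in 0.2 mL saline into the femoral vein and were killed by cardiac excision at the stated time. Cortex, striatum, hippocampus, cerebellum, hypothalamus and the rest of brain were dissected, weighed and gamma counted. %dose/g was taken against counts of a diluted initial dose. Regional ratios are each region's %dose/g over cerebellum's. Mean ± SD.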

[9] = organism: Rattus norvegicus; experiment: Regional brain distribution of [18F]ACF radiolabeled compound in rat striatum after 120 min; format: ADME, organism-based; details: in vivo, 2 h
Method in brief: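 Rats (3 per group) under ether anaesthesia received 30 μCi tracer in 0.2 mL saline into the femoral vein. Killed by cardiac excision under ether at the set time. Striatum and other brain regions dissected, weighed and gamma-counted. % dose/g calculated against counts of a diluted 1% initial-dose standard. Values given as average ± SD of three rats.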

[10] = organism: Rattus norvegicus; experiment: Regional brain distribution of [18F]-ACF radiolabeled compound in rat striatum after 240 min; format: ADME, organism-based; details: in vivo, 4 h; method in brief: as §2
[11] = organism: Rattus norvegicus; experiment: Regional brain distribution of [18F]-ACF radiolabeled compound in rat striatum after 2 min; format: ADME, organism-based; details: in vivo; method in brief: as §2
[12] = organism: Rattus norvegicus; experiment: Regional brain distribution of [18F]-ACF radiolabeled compound in rat hypothalamus after 2 min; format: ADME, organism-based; details: in vivo; method in brief: as §2
[13] = organism: Rattus norvegicus; experiment: Regional brain distribution of [18F]ACF radiolabeled compound in rat hypothalamus after 30 min; format: ADME, organism-based; details: in vivo, 0.5 h; method in brief: as §2
[14] = organism: Rattus norvegicus; experiment: Regional brain distribution of [18F]-ACF radiolabeled compound in rat remainder (rest of brain) after 30 min; format: ADME, organism-based; details: in vivo, 0.5 h; method in brief: as §2
[15] = organism: Rattus norvegicus; experiment: Regional brain distribution of [18F]ACF radiolabeled compound in rat striatum after 60 min; format: ADME, organism-based; details: in vivo, 1 h
Method in brief: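 Rats, three per group, under ether anaesthesia, given 30 μCi no-carrier-added tracer in 0.2 mL saline into the femoral vein. They were killed at the stated time by cardiac excision under ether. Striatum and other brain regions were dissected, weighed and counted. %dose/g was calculated against counts of 1% of the injected dose, as mean ± SD of three rats.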

[16] = organism: Rattus norvegicus; experiment: Organ distribution of [18F]-ACF radiolabeled compound in rat liver after 120 min; format: ADME, organism-based; details: in vivo, 2 h
Method in brief: (§3)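 Under ether anesthesia, 30 μCi no-carrier-added tracer in 0.2 mL saline injected into the femoral vein. Rats killed by cardiac excision at the stated time. Organs were removed, weighed and counted; % dose/organ was calculated against counts of a 1% initial-dose standard. Three rats per time, average ± SD.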

[17] = organism: Rattus norvegicus; experiment: Organ distribution of [18F]ACF radiolabeled compound in rat liver after 2 min; format: ADME, organism-based; details: in vivo
Method in brief: (§4)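 Rats, three per time point, under ether anesthesia; 30 μCi tracer in 0.2 mL saline injected into femoral vein. Sacrificed by cardiac excision under ether at 2, 30, 60, 120 or 240 min. Organs removed, weighed and counted; % dose/organ calculated against counts of 1% of initial dose counted at the same time. Average of three rats ± SD.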

[18] = organism: Rattus norvegicus; experiment: Organ distribution of [18F]-ACF radiolabeled compound in rat muscle after 2 min; format: ADME, organism-based, Muscle tissue; details: in vivo; method in brief: as §3
[19] = organism: Rattus norvegicus; experiment: Organ distribution of [18F]-ACF radiolabeled compound in rat skin after 120 min; format: ADME, organism-based; details: in vivo, 2 h; method in brief: as §3
[20] = organism: Rattus norvegicus; experiment: Organ distribution of [18F]-ACF radiolabeled compound in rat skin after 30 min; format: ADME, organism-based; details: in vivo, 0.5 h; method in brief: as §3
[21] = organism: Rattus norvegicus; experiment: Organ distribution of [18F]-ACF radiolabeled compound in rat skin after 60 min; format: ADME, organism-based; details: in vivo, 1 h; method in brief: as §3
[22] = organism: Rattus norvegicus; experiment: Organ distribution of [18F]-ACF radiolabeled compound in rat spleen after 30 min; format: ADME, organism-based; details: in vivo, 0.5 h; method in brief: as §3
[23] = organism: Rattus norvegicus; experiment: Organ distribution of [18F]-ACF radiolabeled compound in rat bone after 30 min; format: ADME, organism-based, Bone element; details: in vivo, 0.5 h; method in brief: as §3
[24] = organism: Rattus norvegicus; experiment: Regional brain distribution of [18F]-ACF radiolabeled compound in rat hippocampus after 30 min; format: ADME, organism-based; details: in vivo, 0.5 h; method in brief: as §2
[25] = organism: Rattus norvegicus; experiment: Organ distribution of [18F]ACF radiolabeled compound in rat brain after 120 min; format: ADME, organism-based; details: in vivo, 2 h; method in brief: as §4
[26] = organism: Rattus norvegicus; experiment: Organ distribution of [18F]ACF radiolabeled compound in rat heart after 120 min; format: ADME, organism-based; details: in vivo, 2 h; method in brief: as §4
[27] = organism: Rattus norvegicus; experiment: Ratio of regional brain distribution of [18F]ACF radiolabeled compound in rat cortex to that of cerebellum after 60 min; format: ADME, organism-based; details: in vivo, 1 h; method in brief: as §2
[28] = organism: Rattus norvegicus; experiment: Ratio of regional brain distribution of [18F]-ACF radiolabeled compound in rat remainder to that of cerebellum after 2 min; format: ADME, organism-based; details: in vivo; method in brief: as §2
[29] = organism: Rattus norvegicus; experiment: Ratio of regional brain distribution of [18F]ACF radiolabeled compound in rat remainder to that of cerebellum after 60 min; format: ADME, organism-based; details: in vivo, 1 h; method in brief: as §2
[30] = organism: Rattus norvegicus; experiment: Ratio of regional brain distribution of [18F]ACF radiolabeled compound in rat hippocampus to that of cerebellum after 60 min; format: ADME, organism-based; details: in vivo, 1 h; method in brief: as §2
[31] = system: Rattus norvegicus; experiment: Ratio of effect of pretreatment with (+)-McN5652 with a dose of 2 mg/kg (i.v.) on specific binding of [18F]ACF in rat brain cerebellum to that of cerebellum; format: ADME, organism-based; parameters: dose 2 mg/kg, route intravenous; details: in vivo, iv
Method in brief: (§5)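 Rats (three per point) pretreated iv with competing drug at 2 mg/kg or saline (control) 5 min before iv [18F]ACF (50 μCi). At 1 h post tracer, brain regions (cortex, striatum, hippocampus, cerebellum, hypothalamus, remainder) dissected, weighed, counted as % dose/g and expressed as ratio to cerebellum. Average ± SD; ANOVA with Dunnett's test vs saline controls, p < 0.05.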

[32] = system: Rattus norvegicus; experiment: Ratio of effect of pretreatment with methylphenidate with a dose of 2 mg/kg (i.v.) on specific binding of [18F]ACF in rat brain cerebellum to that of cerebellum; format: ADME, organism-based; parameters: dose 2 mg/kg, route intravenous; details: in vivo, iv; method in brief: as §5
[33] = system: Rattus norvegicus; experiment: Ratio of effect of pretreatment with methylphenidate with a dose of 2 mg/kg (i.v.) on specific binding of [18F]ACF in rat brain cortex to that of cerebellum; format: ADME, organism-based; parameters: dose 2 mg/kg, route intravenous; details: in vivo, iv; method in brief: as §5
[34] = organism: Rattus norvegicus; experiment: Ratio of regional brain distribution of [18F]ACF radiolabeled compound in rat striatum to that of cerebellum after 60 min; format: ADME, organism-based; details: in vivo, 1 h; method in brief: as §2

CN(C)Cc1ccccc1Sc1cc(F)c(Cl)cc1N gave a Dose/g [1] of 0.24%, a Dose/g [2] of 0.34% and a Dose/g [3] of 0.24%. It also gave a Dose/g [4] of 0.35%, a Dose/g [5] of 0.46% and a Dose/g [6] of 0.41%. It also gave a Dose/g [7] of 0.17%, a Dose/g [8] of 0.39% and a Dose/g [9] of 0.15%. The Dose/g [10] was 0.05%, the Dose/g [11] was 1.78% and the Dose/g [12] was 1.76%. For the same compound, the Dose/g [13] was 0.85%, the Dose/g [14] was 0.67% and the Dose/g [15] was 0.45%. It also gave a Dose/g [16] of 5.9 % dose/organ, a Dose/g [17] of 9.41 % dose/organ and a Dose/g [18] of 14.3 % dose/organ. The Dose/g [19] was 2.61 % dose/organ, the Dose/g [20] was 6.51 % dose/organ and the Dose/g [21] was 5.97 % dose/organ. The Dose/g [22] was 0.29 % dose/organ, the Dose/g [23] was 0.04 % dose/organ and the Dose/g [24] was 0.7%. It also gave a Dose/g [25] of 0.21 % dose/organ, a Dose/g [26] of 0.06 % dose/organ and a Ratio [27] of 2.1. It also gave a Ratio [28] of 1.32, a Ratio [29] of 2.56 and a Ratio [30] of 2.91. It also gave a Ratio [31] of 1, a Ratio [32] of 1 and a Ratio [33] of 2.02. For the same compound, the Ratio [34] was 2.88.
